Values joined by “and” are separate entries in the source; they are usually repeats but may differ in a detail not shown here. Identical values can stand only once.
Experiments:
[1] = 3 + 3 dose‐escalation: dose‐limiting toxicity; format: in vivo, human; details: patients with advanced cancer
[2] = Carboplatin; format: in vivo, human; details: Cycle 1 day 1, plasma ultrafiltrate, target AUC 4, N=21 (dose‐level 1‐4)
Summary of the method: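 Platinum from carboplatin measured in plasma and plasma ultrafiltrate by ICPMS with iridium internal standard. Carboplatin was given as a 30-min IV infusion on Day 1, dosed by Calvert formula (Cockcroft-Gault GFR), alongside oral olaparib BID from Day 0. Blood (4 mL) was sampled 0.25, 0.5, 1, 2, 4, 6, 8, 10, 24 and 48 h post-infusion. AUC0-48 calculated.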

[3] = once per 21‐day cycle with olaparib capsules 400 mg BID Day 1 to 7; cited from earlier work
[4] = Olaparib pharmacokinetics in human plasma; format: in vivo; details: Cycle 1 day 0, dose‐level 3 (MTD), olaparib 75 mg tablets, N=6, plasma
[5] = tested on: PAR levels (balance of PARP and PARG activity) in peripheral blood mononuclear cells; assay: Radiation‐enhanced‐PAR pharmacodynamic assay; format: in vivo, human; details: Day 8 vs before treatment, lowest dose‐level (25 mg olaparib BID), ex vivo 8 Gy
Summary of the method: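 Venous blood (16 mL, mononuclear cell preparation citrate tubes) was drawn pre-dose Day 0 and Day 8 of cycle 1; olaparib BID from Day 0, carboplatin AUC 3 mg*min/mL IV Day 1 at this level. Three independent samples of 2 × 10⁶ PBMCs were irradiated ex vivo with 8 Gy on ice, then held 1 h on ice. PAR was quantified by HT-PARP in vivo pharmacodynamics Assay II (NCI protocol). Reduction = ([Day 0 − Day 8]/Day 0) × 100%.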

[6] = tablet 300 mg vs capsule 400 mg; cited from earlier work

Row | Structure (SMILES) | Maximum tolerable dose (MTD), carboplatin part (target AUC) ([1]; carboplatin d1/d22 with olaparib tablets 75 mg BID, two cycles) [mg·min/mL] | Carboplatin AUC0-48 (mean) [2] | MTD, carboplatin part (target AUC) [3] [mg·min/mL] | Maximum tolerable dose (MTD), olaparib part ([1]; olaparib tablets continuously with carboplatin AUC 4 mg*min/mL d1/d22, two cycles) [mg BID] | Olaparib AUC0-12 (mean) [4] [ng·h/mL] | Relative reduction in PAR levels in PBMCs [5] | AUC of the tablet formulation (300 mg) higher than the capsule formulation (400 mg) [6] [%]
1 | N.N.O=C([O-])C1(C(=O)[O-])CCC1.[Pt+2] [carboplatin] | 4 | 5.10 mg·min/mL and 5.1 mg·min/mL and 5 mg·min/mL | 5 | – | – | – | –
2 | O=C(c1cc(Cc2n[nH]c(=O)c3ccccc23)ccc1F)N1CCN(C(=O)C2CC2)CC1 [olaparib] | – | – | – | 75 | 15500 | 97.5% ± 0.1% | 13
